Bioassay records from PubChem BioAssay.
Rows were chosen to be rich in hits. Some 2% of all compounds tested hit in one or more screens of this group.
ARFGAP1 inh: inhibitors of rat ARFGAP1 GAP activity, primary screen, biochemical, fluorescence polarization, GDP tracer; AID 651572, 2012; ADP-ribosylation factor GTPase-activating protein 1 (Rattus norvegicus), Q62848; Arfgap1-stimulated ARF1 GTP hydrolysis, GDP FP detection; actives 0.26% (n = 360,000); inhibition, % at 16.5 µM;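 active means inhibition above a per-plate limit, mean inhibition of low control wells plus 3 SD, cut at about 25% in these data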
Target sequence (Q62848 1-136 limits assumed): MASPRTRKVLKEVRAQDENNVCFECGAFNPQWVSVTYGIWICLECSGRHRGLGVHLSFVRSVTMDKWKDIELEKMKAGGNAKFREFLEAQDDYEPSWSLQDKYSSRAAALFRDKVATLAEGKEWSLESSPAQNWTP
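System: truncated rat Arfgap1 GAP domain / Benchmarks: high control wells lacking Arfgap1, low control full reaction with DMSO / Times: compound-enzyme preincubation 20 min, reaction 120 min, detection 60 min, 25 °C / Repeats: one replicate per compound / Also added: human ARF1(Δ1-17)-GTP substrate / Measured by: Tracer-displacement fluorescence polarization with EDTA stop, 620/688 nm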
UHRF1 binding: UHRF1 methylated DNA binding inhibitors, primary screen, counter-screen for MBD2 inhibitor project, biochemical, TR-FRET, human UHRF1, single concentration | AID 687016, 2013 | UHRF1 binding to methylated oligo | inhibition, % at 4.4 µM | actives 0.75% (n = 370,000) | E3 ubiquitin-protein ligase UHRF1 (Homo sapiens), Q96T88; in the data active means inhibition above about 21%;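 further: UHRF1 SRA domain binding a hemimethylated CpG hairpin DNA probe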
MBD2 DNA inh: inhibitors of MBD2 binding to methylated DNA, primary screen, biochemical, TR-FRET, DNA-binding domain, human. inhibition, % at 4.4 µM. MBD2 binding to methylated oligonucleotide. Methyl-CpG-binding domain protein 2 (Homo sapiens), Q9UBB5. actives 0.31% (n = 370,000); in the data active means inhibition above about 13%
Target sequence (Q9UBB5 whole entry, looked up, the tested form may be a part): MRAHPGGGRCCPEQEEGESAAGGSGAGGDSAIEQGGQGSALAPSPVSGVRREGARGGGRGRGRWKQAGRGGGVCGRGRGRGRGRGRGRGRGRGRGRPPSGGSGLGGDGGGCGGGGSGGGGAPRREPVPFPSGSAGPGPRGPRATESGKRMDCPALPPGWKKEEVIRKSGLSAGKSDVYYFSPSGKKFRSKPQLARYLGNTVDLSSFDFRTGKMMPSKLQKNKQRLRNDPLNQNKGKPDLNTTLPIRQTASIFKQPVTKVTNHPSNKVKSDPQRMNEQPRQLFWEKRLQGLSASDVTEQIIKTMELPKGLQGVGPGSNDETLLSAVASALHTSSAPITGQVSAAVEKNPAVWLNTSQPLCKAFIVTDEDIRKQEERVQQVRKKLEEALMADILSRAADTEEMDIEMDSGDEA
ASAP1 GAP inh: inhibitors of human ASAP1 ArfGAP activity, primary screen, biochemical, fluorescence polarization; Arf-GAP with SH3 domain, ANK repeat and PH domain-containing protein 1 (Homo sapiens), …; ASAP1-stimulated ARF1 GTP hydrolysis, GDP FP detection; inhibition, % at 16.5 µM; actives 0.19% (n = 360,000); in the data active means inhibition above about 25%
LEDGF integ inh: blockers of LEDGF/p75-dependent integrase strand transfer – biochemical, TR-FRET, high throughput, primary screen | HIV-1 integrase (with human LEDGF/p75) | TR-FRET IN-LEDGF/p75 DNA integration, Eu/Cy5 | inhibition, % at 3.7 µM | actives 0.64% (n = 370,000) | AID 743269, 2014;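 active means inhibition above the screen-wide mean plus 3 SD, cut at about 13% in these data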;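 further: signal is the Cy5 over europium emission ratio at 671 and 618 nm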
TCR CD3 inh: inhibitors of human TCR-CD3 interaction, primary screen, biochemical, fluorescence, TAMRA-labeled TCR probe; T-cell receptor (TCR); inhibition, % at 9.4 µM; actives 0.37% (n = 360,000); in the data active means inhibition above about 19%;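 further: recombinant mutant TCR 2C K166C tagged with TAMRA read by polarization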
ASAP1 inh confirm: ASAP1 GAP activity inhibitors, confirmation, biochemical, fluorescence polarization, human, triplicate. ASAP1-stimulated Arf1 GTPase, GDP fluorescence polarization. shares compounds with ASAP1 GAP inh. actives 37% (n = 620). AID 624431, 2012. inhibition, % at 16.5 µM;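 active means mean inhibition over triplicates exceeds the hit threshold derived for the earlier primary screening run, cut at about 25% in these data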
A number is an active result.

COc1ccc(/C=N/NC(=O)c2cc(-c3ccc4c(c3)OCO4)n[nH]2)cc1OC was read as ARFGAP1 inh inactive, UHRF1 binding inactive, MBD2 DNA inh inactive, ASAP1 GAP inh 26.0, LEDGF integ inh inactive, TCR CD3 inh inactive and ASAP1 inh confirm 33.7.
`COc1ccc(-c2cc(CNc3nc(NCc4ccccc4OC)nc4ccsc34)on2)cc1` gave ARFGAP1 inh inactive, UHRF1 binding inactive, MBD2 DNA inh inactive, ASAP1 GAP inh inactive, LEDGF integ inh inactive and TCR CD3 inh inactive.
For C/C(=N/NS(=O)(=O)c1ccc(C)cc1)c1ccc(NC(=O)C(F)(F)F)cc1 the results were ARFGAP1 inh inactive, UHRF1 binding inactive, MBD2 DNA inh inactive, ASAP1 GAP inh 25, LEDGF integ inh inactive, TCR CD3 inh inactive and ASAP1 inh confirm inactive.
Screening O=C(NCc1ccncc1)c1ccccc1Nc1ccc(SC(F)F)cc1 returned ARFGAP1 inh inactive, UHRF1 binding inactive, MBD2 DNA inh inactive, ASAP1 GAP inh 28.1, LEDGF integ inh inactive, TCR CD3 inh inactive and ASAP1 inh confirm inactive.
Screening CCN(CC)CCCNC(=O)Cn1cnc2sc(C)c(S(=O)(=O)N3CCC(C)CC3)c2c1=O returned ARFGAP1 inh inactive, UHRF1 binding inactive, MBD2 DNA inh inactive, ASAP1 GAP inh inactive, LEDGF integ inh inactive and TCR CD3 inh inactive.
Screening CC(C)NC(=O)C1(C)CSCC(=O)N1CCOc1ccccc1 (configuration not stated) returned ARFGAP1 inh inactive, UHRF1 binding inactive, MBD2 DNA inh inactive, ASAP1 GAP inh inactive, LEDGF integ inh inactive and TCR CD3 inh inactive.
For Cc1ccc(CNC(=O)C2CCCN(S(=O)(=O)c3ccc(F)cc3)C2)cc1 (configuration not stated) the results were ARFGAP1 inh inactive, UHRF1 binding inactive, MBD2 DNA inh inactive, ASAP1 GAP inh inactive, LEDGF integ inh inactive and TCR CD3 inh inactive.
Screening O=C(N/N=C/c1ccc([N+](=O)[O-])cc1)c1ccc(COc2ccccc2-c2ccccc2)cc1 returned ARFGAP1 inh inactive, UHRF1 binding inactive, MBD2 DNA inh inactive, ASAP1 GAP inh 31.1, LEDGF integ inh inactive, TCR CD3 inh inactive and ASAP1 inh confirm 81.1.
`CSCCC(C(=O)NC(C)(C)C)n1c(-c2cccc(NC(C)=O)c2)nc2ccccc21` (configuration not stated) gave ARFGAP1 inh inactive, UHRF1 binding inactive, MBD2 DNA inh inactive, ASAP1 GAP inh inactive, LEDGF integ inh inactive and TCR CD3 inh inactive.
For O=c1c(C(c2ccc(Cl)cc2)c2c(O)nc3n(c2=O)CCS3)c(O)nc2n1CCS2 the results were ARFGAP1 inh inactive, UHRF1 binding inactive, MBD2 DNA inh inactive, ASAP1 GAP inh inactive, LEDGF integ inh inactive and TCR CD3 inh inactive.
Screening Cc1ccc(-n2c(C)cc(=O)cc2C)c(C)c1 returned ARFGAP1 inh inactive, UHRF1 binding inactive, MBD2 DNA inh inactive, ASAP1 GAP inh inactive, LEDGF integ inh inactive and TCR CD3 inh inactive.
`COc1ccc(Br)cc1C(=O)Nc1ccc(N2CCCC2)cc1` gave ARFGAP1 inh 46, UHRF1 binding inactive, MBD2 DNA inh inactive, ASAP1 GAP inh 32, LEDGF integ inh inactive, TCR CD3 inh 19 and ASAP1 inh confirm 49.
Screening Nc1cc2c(cc1[N+](=O)[O-])OCCOCCOCCO2 returned ARFGAP1 inh inactive, UHRF1 binding inactive, MBD2 DNA inh inactive, ASAP1 GAP inh inactive, LEDGF integ inh inactive and TCR CD3 inh inactive.
`C[C@H](O)C#Cc1cnc2c(c1)C(=O)N([C@H](C)CO)C[C@@H](C)[C@@H](CN(C)Cc1ccc(-c3ccccc3)cc1)O2` gave ARFGAP1 inh inactive, UHRF1 binding inactive, MBD2 DNA inh inactive, ASAP1 GAP inh inactive, LEDGF integ inh inactive and TCR CD3 inh inactive.
For O=C(O)COc1ccccc1/C=N/NC(=O)Cc1csc(Nc2cccc(C(F)(F)F)c2)n1 the results were ARFGAP1 inh inactive, UHRF1 binding inactive, MBD2 DNA inh inactive, ASAP1 GAP inh 37, LEDGF integ inh inactive, TCR CD3 inh inactive and ASAP1 inh confirm inactive.
O=C(CCCN1C(=O)/C(=C\c2ccco2)SC1=S)Nc1ccc2ccccc2c1 was read as ARFGAP1 inh inactive, UHRF1 binding inactive, MBD2 DNA inh inactive, ASAP1 GAP inh inactive, LEDGF integ inh inactive and TCR CD3 inh inactive.
O=C(NCCc1ccccc1)OCc1cn(Cc2cccc(F)c2F)nn1 was read as UHRF1 binding inactive, MBD2 DNA inh inactive and LEDGF integ inh inactive.
Screening C/C=C(/C)C(=O)O[C@@H]1[C@H](OC(=O)C=C(C)C)c2c(ccc3ccc(=O)oc23)OC1(C)C returned ARFGAP1 inh inactive, UHRF1 binding inactive, MBD2 DNA inh inactive, ASAP1 GAP inh 26.1, LEDGF integ inh inactive, TCR CD3 inh inactive and ASAP1 inh confirm inactive.
`Cc1c(O)ccc(/C=N/Nc2nc(-c3cccnc3)nc3ccccc23)c1O` gave ARFGAP1 inh inactive, UHRF1 binding inactive, MBD2 DNA inh inactive, ASAP1 GAP inh 26.6, LEDGF integ inh inactive, TCR CD3 inh inactive and ASAP1 inh confirm inactive.
`N#C/C(=C\c1ccc([N+](=O)[O-])o1)c1nc2ccccc2[nH]1` gave ARFGAP1 inh inactive, UHRF1 binding inactive, MBD2 DNA inh inactive, ASAP1 GAP inh 29, LEDGF integ inh inactive, TCR CD3 inh inactive and ASAP1 inh confirm inactive.
Screening O=C(c1ccc(F)cc1)N1CCOCC1 returned ARFGAP1 inh inactive, UHRF1 binding inactive, MBD2 DNA inh inactive, ASAP1 GAP inh inactive, LEDGF integ inh inactive and TCR CD3 inh inactive.
`CC(=O)Nc1ccc(Sc2ccc([N+](=O)[O-])o2)cc1` gave ARFGAP1 inh inactive, UHRF1 binding inactive, MBD2 DNA inh inactive, ASAP1 GAP inh 30.9, LEDGF integ inh inactive, TCR CD3 inh inactive and ASAP1 inh confirm inactive.
`O=C(Nc1ccc(CSc2ccccc2)cc1)c1ccco1` gave ARFGAP1 inh inactive, UHRF1 binding inactive, MBD2 DNA inh inactive, ASAP1 GAP inh 25, LEDGF integ inh inactive, TCR CD3 inh inactive and ASAP1 inh confirm inactive.
Cc1ccc(N(C)S(=O)(=O)c2ccc3[nH]cc(C(=O)NCCCN4CCOCC4)c(=O)c3c2)cc1C was read as ARFGAP1 inh inactive, UHRF1 binding inactive, MBD2 DNA inh inactive, ASAP1 GAP inh 30.1, LEDGF integ inh inactive, TCR CD3 inh inactive and ASAP1 inh confirm inactive.
For CCOC(=O)C1CCN(c2nc(N)c3c(N)nc(SCC(=O)O)cc3c2C#N)CC1 the results were ARFGAP1 inh 38, UHRF1 binding inactive, MBD2 DNA inh inactive, ASAP1 GAP inh 41, LEDGF integ inh inactive, TCR CD3 inh inactive and ASAP1 inh confirm 25.
